From ChEMBL document CHEMBL4251750, “Structural Insights of Benzenesulfonamide Analogues as NLRP3 Inflammasome Inhibitors: Design, Synthesis, and Biological Characterization” (J Med Chem, 2018) come the findings set out here.

The source made the active and inactive calls. The calls are words filed in the database; no cut-off is given here. A value given as a limit tells only on which side of the number the result lay.

The target of data set [1] is T1, NACHT, LRR and PYD domains-containing protein 3 (Mus musculus, UniProt Q8R4B8). The experiment in a line: Inhibition of NLRP3 in mouse J774A.1 cells assessed as reduction in LPS-stimulated IL-1beta levels pre-incubated with LPS for 4.5 hrs followed by incubation for 30 mins in presence of ATP and measured after 30 mins by ELISA. It is filed as cell-based. In general terms: ELISA stands for enzyme-linked immunosorbent assay.

For data set [2], the target named is T1, NACHT, LRR and PYD domains-containing protein 3. Nature of the data set: Inhibition of NLRP3 in mouse BMDM assessed as reduction in LPS-stimulated IL-1beta levels pre-incubated with LPS for 4.5 hrs followed by incubation for 30 mins in presence of ATP and measured after 30 mins by ELISA. It is filed as cell-based. Put shortly: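 J774A.1 cells (DMEM, 10% FBS; 1 × 10⁵/well, plated 24 h) or bone marrow derived macrophages primed with E. coli 0111:B4 LPS (final 1 µg/mL) for 4.5 h. Compound and ATP (5 mM) then added together for 30 min. Supernatant IL-1β by mouse ELISA.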

For data set [3], the system named is Mus musculus. The experiment in a line: In-vivo inhibition of NLRP3 inflammasome in C57BL/6 mouse assessed as reduction in LPS-induced IL-1beta levels at 0.5 mg/kg, ip pre-treated for 1 hr followed by LPS stimulation for 2.5 hrs by ELISA. It is filed as functional, organism-based. Put shortly:
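C57BL/6 mice dosed with compound or vehicle, then 1 h later given LPS 20 mg/kg i.p. (PBS control). Serum IL-1β measured by ELISA 2.5 h after LPS.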

Data set [4] deals with NACHT, LRR and PYD domains-containing protein 3 (Mus musculus) (UniProt Q8R4B8). The experiment in a line: Ratio of IC50 for LPS/ATP-induced NLRP3-mediated IL1beta release in mouse J774A.1 cells to IC50 for LPS/ATP-induced NLRP3-mediated IL1beta release in mouse BMDM. It is filed as cell-based.
In data set [5] the test system is Mus musculus. The experiment in a line: Cognition enhancement activity in double APP/PS1 transgenic Alzheimer's disease C57BL/6 mouse model assessed as decrease in latency to find goal platform at 100 mg/kg, ip administered as single daily dose at 5 times per week for first 1 week followed by oral administration as single daily dose at 5 times per week for next 7 weeks by Morris water maze test relative to control. The class given is functional, organism-based. Put shortly: (§1)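 APP/PS1 female transgenic mice (B6C3-Tg APPswe/PSEN1dE9) and matching WT females, randomized at 7 months (WT vehicle n=4, treated n=6; Tg vehicle n=5, treated n=7). Daily i.p. (10% DMSO with PEG-100) for 5 days, then oral (2% DMSO in corn oil) once daily weekdays for 7 weeks. Afterwards tested by novel object recognition (discrimination index) and Morris water maze (4-day fixed-platform latency trials, then probe trial).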

Data set [6] has as its system Mus musculus. The experiment in a line: Cognition enhancement activity in double APP/PS1 transgenic Alzheimer's disease C57BL/6 mouse model assessed as discrimination index at 100 mg/kg, ip administered as single daily dose at 5 times per week for first 1 week followed by oral administration as single daily dose at 5 times per week for next 7 weeks by novel object recognition test relative to control. The class given is functional. Put shortly:
as §1

The subject of data set [7] is Mus musculus. Nature of the data set: Cognition enhancement activity in double APP/PS1 transgenic Alzheimer's disease C57BL/6 mouse model assessed as increase in time spent in goal quadran at 100 mg/kg, ip administered as single daily dose at 5 times per week for first 1 week followed by oral administration as single daily dose at 5 times per week for next 7 weeks by Morris water maze test relative to control. It is filed as functional, organism-based. In a few lines:
as §1

Data set [8] concerns Mus musculus. Nature of the data set: Effect on cognition activity in wild type C57BL/6 mouse assessed as decrease in time spent in goal quadran at 100 mg/kg, ip administered as single daily dose at 5 times per week for first 1 week followed by oral administration as single daily dose at 5 times per week for next 7 weeks by Morris water maze test relative to control. It is filed as ADME, organism-based. As to conditions: in vivo. Put shortly:
as §1

Data set [9] deals with Mus musculus. Nature of the data set: Cardioprotective activity in 30 mins coronary artery ligated I/R AMI ICR mouse model assessed as reduction in infract size at 30 mg/kg, po measured at 24 hrs post surgery by TTC-staining based assay. It is filed as functional, organism-based. Put shortly: (§2)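 ICR mice (8-12 weeks) were anesthetized with pentobarbital (50-70 mg/kg) and intubated, then underwent left thoracotomy and pericardiectomy. The proximal left coronary artery was ligated for 30 min or 75 min and released. Compound or vehicle was given at 0.1 mL, with n=6 per group. At 24 h after ischemia, viable myocardium was stained with TTC to measure infarct size.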

Data set [10] concerns Mus musculus. The experiment in a line: Cardioprotective activity in 30 mins coronary artery ligated I/R AMI ICR mouse model assessed as reduction in troponin-1 levels at 30 mg/kg, po measured at 24 hrs post surgery by ELISA. It is filed as functional, organism-based. Put shortly: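 ICR mice (8-12 weeks) under pentobarbital anaesthesia, intubated; left thoracotomy, pericardiectomy, proximal left coronary artery ligated 30 min then released. Compound or matched vehicle (0.1mL), n=6 per group.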

Data set [11] relates to Mus musculus. Nature of the data set: Cardioprotective activity in 75 mins coronary artery ligated I/R AMI ICR mouse model assessed as reduction in infract size at 30 mg/kg, po measured at 24 hrs post surgery by TTC-staining based assay. It is filed as functional, organism-based. Put shortly:
as §2

Usually IC50 stands for the concentration needed to halve the response being measured.

T1 sequence (Q8R4B8 whole entry, the tested form may be a part): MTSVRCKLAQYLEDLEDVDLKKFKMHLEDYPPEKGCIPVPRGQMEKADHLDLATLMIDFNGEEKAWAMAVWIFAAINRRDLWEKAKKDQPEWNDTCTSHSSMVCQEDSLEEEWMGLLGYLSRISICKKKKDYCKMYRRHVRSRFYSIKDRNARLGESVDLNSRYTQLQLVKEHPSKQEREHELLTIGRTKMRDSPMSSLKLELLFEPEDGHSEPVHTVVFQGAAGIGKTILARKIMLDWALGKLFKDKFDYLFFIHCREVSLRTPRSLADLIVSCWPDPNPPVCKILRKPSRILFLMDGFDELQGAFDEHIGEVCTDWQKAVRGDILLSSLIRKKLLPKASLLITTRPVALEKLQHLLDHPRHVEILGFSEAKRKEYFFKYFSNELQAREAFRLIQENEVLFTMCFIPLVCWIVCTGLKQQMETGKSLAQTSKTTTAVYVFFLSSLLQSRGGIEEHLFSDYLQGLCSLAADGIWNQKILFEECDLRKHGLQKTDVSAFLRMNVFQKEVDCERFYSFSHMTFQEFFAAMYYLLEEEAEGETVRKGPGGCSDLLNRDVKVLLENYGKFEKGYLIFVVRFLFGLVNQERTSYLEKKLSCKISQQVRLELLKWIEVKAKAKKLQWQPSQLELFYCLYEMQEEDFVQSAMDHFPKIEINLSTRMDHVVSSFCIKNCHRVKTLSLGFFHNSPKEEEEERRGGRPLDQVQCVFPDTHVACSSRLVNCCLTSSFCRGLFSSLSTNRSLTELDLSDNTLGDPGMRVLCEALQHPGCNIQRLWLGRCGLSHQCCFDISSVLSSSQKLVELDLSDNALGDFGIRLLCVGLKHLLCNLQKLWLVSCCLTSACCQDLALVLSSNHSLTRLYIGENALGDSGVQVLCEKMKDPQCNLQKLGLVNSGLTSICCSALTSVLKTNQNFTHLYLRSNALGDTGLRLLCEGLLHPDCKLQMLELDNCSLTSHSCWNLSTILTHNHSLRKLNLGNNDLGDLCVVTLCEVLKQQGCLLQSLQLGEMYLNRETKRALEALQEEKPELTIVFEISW
NACHT, LRR and PYD domains-containing protein 3 (Mus musculus), sequence (Q8R4B8 whole entry, the tested form may be a part): as above

As to `COc1ccc(Cl)cc1C(=O)NCCc1ccc(S(=O)(=O)N2CCC2)cc1`, the IC50 in data set [1] amounted to 1.66 µM.

Regarding `COc1ccc(Cl)cc1C(=O)NCCc1ccc(S(=O)(=O)NCc2ccc(O)cc2)cc1`, the IC50 in data set [1] is 0.63 µM.

For the molecule `COc1ccc(Cl)cc1C(=O)NCCc1ccc(S(=O)(=O)Nc2ccccc2)cc1`, the IC50 in data set [1] amounted to 2.08 µM.

As to `CNS(=O)(=O)c1ccc(CCNC(=O)c2cc(Cl)cc(OC)c2)cc1`, the IC50 in data set [1] is 5.83 µM.

Regarding `COc1ccc(CNS(=O)(=O)c2ccc(CCNC(=O)c3cc(Cl)ccc3OC)cc2)cc1`, the results for the 50% inhibitory concentration (IC50) in data set [1] and in data set [2] were 0.42 µM and 0.36 µM, respectively. The inhibition entry in data set [3] was “Active”.

Take `COc1ccc(Cl)cc1C(=O)NCCc1ccc(S(=O)(=O)N2CCCCC2)cc1`: in [1], the concentration for half-maximal inhibition (IC50) worked out at 5.01 µM.

For `CCCCNS(=O)(=O)c1ccc(CCNC(=O)c2cc(Cl)ccc2OC)cc1`, the IC50 in [1] turned out to be 0.97 µM.

Take `CNS(=O)(=O)c1ccc(CCNC(=O)c2ccc(OC)c(Cl)c2)cc1`: in data set [1], the IC50 was found to be 32.8 µM.

Take `COc1ccc(Cl)cc1C(=O)NCCc1ccc(S(=O)(=O)N2CCNCC2)cc1`: the IC50 in [1] came to 3.4 µM.

Consider `CNS(=O)(=O)c1ccc(CCNC(=O)c2cccc(Cl)c2)cc1`, for which the IC50 in data set [1] came to 13.4 µM.

As for `CNS(=O)(=O)c1ccc(CCNC(=O)c2cc(Cl)ccc2O)cc1`, the half-maximal inhibitory concentration (IC50) in data set [1] stood at 10.5 µM.

In the case of `COc1ccc(Cl)cc1C(=O)NCCc1ccc(S(=O)(=O)NCc2ccccc2)cc1`, the 50% inhibitory concentration (IC50) in data set [1] stood at 1.31 µM.

Take `CCCCN(CCCC)S(=O)(=O)c1ccc(CCNC(=O)c2cc(Cl)ccc2OC)cc1`: the IC50 in data set [1] is 0.55 µM; in data set [2], 0.12 µM. Further, the Ratio IC50 in data set [4] was 4. For the same molecule, in data set [3], the inhibition result was “Active”.

Consider `CNS(=O)(=O)c1ccc(CCCNC(=O)c2cc(Cl)ccc2OC)cc1`, for which, in [1], the half-inhibitory concentration (IC50) stood at 2.03 µM.

`COc1ccc(Cl)cc1C(=O)NCCc1ccc(S(=O)(=O)N2CCCC2)cc1`: the 50% inhibitory concentration (IC50) in data set [1] was found to be 3.53 µM.

`COc1ccc(Cl)cc1C(=O)NCCc1ccc(S(=O)(=O)NCCc2ccccc2)cc1`: the IC50 in data set [1] was found to be 0.81 µM.

Take `CNS(=O)(=O)c1ccc(CCCCNC(=O)c2cc(Cl)ccc2OC)cc1`: the 50% inhibitory concentration (IC50) in data set [1] worked out at 1.74 µM.

`COc1ccc(Cl)cc1C(=O)NCCc1ccc(S(=O)(=O)N2CCOCC2)cc1`: in data set [1], the IC50 is 3.44 µM.

With `CCCNS(=O)(=O)c1ccc(CCNC(=O)c2cc(Cl)ccc2OC)cc1`, in data set [1], the concentration for half-maximal inhibition (IC50) is 1.64 µM.

In the case of `CNS(=O)(=O)c1ccc(CCNC(=O)c2cccc(Cl)c2OC)cc1`, the IC50 in [1] came out at 31.8 µM.

In the case of `CNS(=O)(=O)c1ccc(CCNC(=O)c2c(Cl)cccc2OC)cc1`, the IC50 in data set [1] came out at 44.4 µM.

For `COc1ccc(Cl)cc1C(=O)NCCc1ccc(S(=O)(=O)NCc2ccc(C(F)(F)F)cc2)cc1`, the half-inhibitory concentration (IC50) in data set [1] was found to be 1.9 µM.

In the case of `CNS(=O)(=O)c1ccc(CCNC(=O)c2ccc(Cl)cc2OC)cc1`, the IC50 in [1] was 18 µM.

Take `CNS(=O)(=O)c1ccc(CCNC(=O)c2ccccc2)cc1`: the IC50 in [1] was 147 µM.

As to `CNS(=O)(=O)c1ccc(CCNC(=O)c2cc(Cl)ccc2OC)cc1`, the result in data set [5], in [7], in [9], in data set [10] and in data set [11] was Active. For the same molecule, the results for the Activity in data set [6] and in data set [8] were less than 50% and “Non-Toxic”, respectively.

Consider `CCN(CC)S(=O)(=O)c1ccc(CCNC(=O)c2cc(Cl)ccc2OC)cc1`, for which the IC50 in data set [1] was found to be 2.01 µM.

Turning to `COc1ccc(Cl)cc1C(=O)NCCc1ccc(S(=O)(=O)NCc2ccc(Cl)cc2)cc1`, in [1], the half-maximal inhibitory concentration (IC50) was 1.5 µM.

As for `CNS(=O)(=O)c1ccc(CCNC(=O)c2ccccc2OC)cc1`, in data set [1], the IC50 was found to be 17.1 µM.

Regarding `CCCN(CCC)S(=O)(=O)c1ccc(CCNC(=O)c2cc(Cl)ccc2OC)cc1`, the IC50 in data set [1] was found to be 1.4 µM.
